Source: PubChem
Xi reactivation: activators of inactive X chromosome reactivation, primary screen, imaging, XiGFP fibroblasts, GFP high-content imaging, set 2; activation, % at 7.58 µM; AID 743238, 2013; 360,000 tested, 0.055% active; XiGFP mouse fibroblasts, % GFP-positive cells imaging, 3 d; cells co-treated with 5-aza-dC sensitizer; scaled so ellipticine positive control = 100%;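 active means mean normalized replicate activation at least 10% and every replicate at or above 10%; inconclusive means only one of the two criteria met; inactive means mean below 10% and not all replicates reach 10%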;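 further: 0% = median of on-plate neutral control wells and 100% = ellipticine 6 µM median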
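System: 68-5-11 XiGFP fibroblast line | Buffer or medium: DMEM containing 5-aza-dC | Compound: Single point | Times: Compounds 3 days, fix/stain 15 min at room temperature | Benchmarks: Positive control ellipticine, 6 µM final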
DENV2 CPE: inhibitors of DENV2 cytopathic effect, primary screen, cell-based, plate reader, single concentration; DENV2-infected cells, cytopathic effect rescue; CPE inhibition, % at 9.99 µM; 350,000 tested, 1.7% active; in the data active means CPE inhibition above about 20%, passing the limit was not always enough; inconclusive means no clear call, values can overlap the other calls; tested in BHK-21 cells;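 further: 0% = median of neutral control wells and 100% = median of positive control wells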
E-sel inducer: E-selectin induction in HUVECs, primary screen, imaging, HUVEC, immunofluorescence imaging, single point | P16581 | normalized: neutral wells 0, TNF-alpha wells 100 | activation, % at 7.58 µM | 260,000 tested, 0.37% active | AID 686992, 2013;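 active means mean E-selectin-positive cell signal at least 10% of the positive control, reached in at least 60% of replicates, without over 20% cell loss; inconclusive means no rule given, readout overlaps actives, possibly toxicity-flagged; inactive means the rest, including those meeting only one limit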
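Test system: HUVEC; input: 3,000 HUVEC/well; measured by: immunofluorescence imaging; read-out: % PE-positive cells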
PglD inh: C. jejuni PglD acetyltransferase inhibitors, primary screen, biochemical, DTNB colorimetric, single point | UDP-N-acetylbacillosamine N-acetyltransferase PglD (Campylobacter jejuni) | purified PglD enzyme, DTNB colorimetric CoA detection | inhibition, % at 12.5 µM | 360,000 tested, 0.098% active | AID 602405, 2012; in the data active means inhibition above about 16%, passing the limit was not always enough; inconclusive means no clear call, values can overlap the other calls
C2C12 statin: suppressors of statin myotoxicity in C2C12 myotubes, primary screen, cell-based, single point, plate reader; C2C12 myotubes + simvastatin, ATP luminescence, 48 h; scaled: DMSO 0, geranylgeraniol control 100; rescue of ATP level, % at 7.49 µM; 330,000 tested, 0.78% active; AID 602340, 2012;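 active means mean ATP rescue above about 67%, or every replicate alone reaching that limit, limit read from the data, passing the limit was not always enough; inconclusive means no clear call, values can overlap the other calls; inactive means mean under the limit and some replicate under it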;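 further: myotubes were challenged with 10 µM simvastatin during compound exposure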
FGF22 binding: binders of human FGF22 protein, primary screen, FGF22 synaptogenesis inhibitor project, biophysical, thermal shift, single point. Fibroblast growth factor 22 (Homo sapiens), Q9HCT0. activity (Tm shift, normalised), % at 9.99 µM. 340,000 tested, 1.5% active. recombinant FGF22 thermal shift, SYPRO orange fluorescence; percent of sucrose octasulfate shift, DMSO zero. AID 651658, 2012;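 active means mean Tm shift, scaled 0 neutral to 100 positive control, at about 1.3% or above, every replicate too, limit read from the data; inconclusive means no clear call, values can overlap the other calls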
Target sequence (Q9HCT0 whole entry, looked up): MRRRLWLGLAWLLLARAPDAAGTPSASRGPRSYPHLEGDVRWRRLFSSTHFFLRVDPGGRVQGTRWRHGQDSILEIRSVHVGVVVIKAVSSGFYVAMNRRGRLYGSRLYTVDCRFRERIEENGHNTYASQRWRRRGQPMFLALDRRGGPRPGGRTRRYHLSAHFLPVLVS
Active calls of the source: *; u = inconclusive; x = no result shown. Sampled rows, rich in hits. Any-hit rate of the full collection: about 3.3%.

SMILES	Xi reactivation	DENV2 CPE	E-sel inducer	PglD inh	C2C12 statin	FGF22 binding
COc1ccc(C(CNC(=O)c2cccc3cccnc23)N(C)C)cc1 (stereo not given)	0	46*	x	5	11	0
CN(C)C(=O)C[C@H]1C=C[C@@H](NC(=O)C2CC2)[C@H](CO)O1	0	4	0	-1	-1	0
CC(C)C#Cc1ccc([C@@H]2[C@@H](CO)N3C(=O)CN(C(=O)C4CCCCC4)C[C@H]23)cc1	0	-7	0	x	x	1
Cc1noc(C)c1NC(=O)N(C)C[C@H]1Oc2c(NC(=O)NC3CCCCC3)cccc2C(=O)N([C@H](C)CO)C[C@@H]1C	0	-2	x	0	-19	0
CCOC(=O)N1CCN(C(=O)C2CCN(S(=O)(=O)c3ccc(F)cc3)CC2)CC1	0	x	-1	x	2	43*
COc1ccc(-c2ccc3c(c2)[C@H]2[C@H](CCN2S(=O)(=O)c2ccc(OC)cc2)[C@@H](CO)N3)cc1	0	-24	2	4	-26	0
Cc1cccc(C)c1NC(=O)C(C1CC1)n1c(-c2ccc(=O)[nH]c2)nc2ccccc21 (stereo not given)	1	8	0	x	x	0
O=C(c1cc2cc(Br)ccc2s1)N1CCOCC1	0	0	x	x	x	43*
C[C@@H]1CN([C@@H](C)CO)S(=O)(=O)c2ccc(C#C[C@@H](C)O)cc2O[C@@H]1CN(C)C(=O)Nc1ccccc1	0	5	0	2	19	1
CS(=O)(=O)N1CCN(c2ccc([N+](=O)[O-])c(N3CCOCC3)c2)CC1	x	x	x	8	-5	x
C[C@H]1CN([C@@H](C)CO)C(=O)c2cc(NS(=O)(=O)c3ccccc3)ccc2O[C@H]1CN(C)CC1CC1	-1	-1	x	-1	-10	0
Cc1ccc(Cn2nc(C)c(/C=N/NC(=O)c3cccnc3)c2C)cc1	0	-4	3	x	x	43*
CCCNC(=O)Nc1ccc2c(c1)OC[C@@H](C)N(C(=O)CC)C[C@@H](C)[C@H](OC)CN(C)C2=O	0	-8	0	x	x	0
Cc1sc2nc(CN(C(=O)c3cccs3)C3CCCC3)[nH]c(=O)c2c1C	x	x	x	1	148*	x
CN(C(=O)COC(=O)c1n[nH]c(=O)c2ccccc12)c1ccccc1	0	2	38*	6	0	0
CC(Sc1nc2ncc(Cl)cc2[nH]1)C(=O)c1c(N)n(C)c(=O)n(C)c1=O (stereo not given)	0	-7	x	1	-24	0
O=C(OCCOc1ccc(Br)cc1)c1cnccn1	x	x	x	-3	117*	x
O=C(C[C@H]1CC[C@H]2[C@@H](COC[C@@H](O)CN2C(=O)c2ccccc2)O1)Nc1nccs1	0	-3	0	3	-5	0
CCc1nnc(NC(=O)Cn2c(=O)oc3ccccc32)s1	x	x	x	-1	140*	x
COc1ccc2c3c([nH]c2c1)[C@H](CO)N(S(=O)(=O)c1ccc(C)cc1)CC31CN(C(=O)Cc2cccnc2)C1	0	27*	0	x	x	0
O=S(=O)(c1ccc(S(=O)(=O)N2CCOCC2)cc1)N1CCCC1	0	-1	x	x	2	43*
CC(OC(=O)/C=C/c1cccc(Cl)c1)C(=O)NC1CCCCC1C (stereo not given)	0	91*	2	-1	0	-1
C[C@H](CO)N1C[C@H](C)[C@@H](CN(C)C)Oc2ccc(NC(=O)Nc3ccc(F)cc3)cc2C1=O	0	75*	-2	3	3	0
CN1CCN(C(=O)C[C@H]2CC[C@@H]3[C@H](COC[C@H](O)CN3Cc3ccc4c(c3)OCO4)O2)CC1	0	1	0	1	17	0
CC(=O)Nc1cccc(NC(=O)Nc2ccc(C)c(Cl)c2)c1	0	7	x	x	x	43
SMILES	Xi reactivation	DENV2 CPE	E-sel inducer	PglD inh	C2C12 statin	FGF22 binding
CC(=O)c1ccc(NC(=O)c2cc(Cl)nc3ccccc23)cc1	0	-8	x	x	x	43*
C[C@@H]1CN([C@@H](C)CO)C(=O)Cc2cc(NS(=O)(=O)c3cccs3)ccc2O[C@@H]1CN(C)Cc1ccc(Oc2ccccc2)cc1	0	7	0	-1	25	-1
O=C(N[C@@H]1CC[C@@H](CC(=O)N2CCN(c3ccccc3)CC2)O[C@H]1CO)c1ccccc1	-1	4	0	-2	-4	0
COC(=O)[C@@H]1CCCN1C(=O)CCc1nnc(CCC2CCCCC2)o1	0	-6	x	x	x	43*
Cc1ccccc1S(=O)(=O)NC(=O)C1(C)CCN1C(=O)CC(c1ccccc1)c1ccccc1 (stereo not given)	0	38*	0	-2	0	0
CC1(C)CC(=O)C2=C(C1)Nc1ccccc1NC2c1ccccc1F (stereo not given)	0	-2	0	-10	-5	0
COc1ccc(-c2csc(-c3cccs3)n2)c(OC)c1	0	u	0	1	-5	42
CC(C)C#Cc1ccc2c(c1)O[C@H](CN(C)S(C)(=O)=O)[C@@H](C)CN([C@H](C)CO)S2(=O)=O	0	-5	2	-2	-7	0
O=C(Nc1ccccc1)N1CCCCN2[C@H](CO)[C@H](c3ccc(-c4ccncc4)cc3)[C@H]2C1	0	38*	0	-2	-16	0
COc1cc(NC(=S)NCc2cccnc2)cc(OC)c1OC	0	4	27*	x	x	0
CCCNC(=O)N1C[C@H](C)[C@H](OC)CN(C)C(=O)c2cc(NC(=O)CCC)ccc2OC[C@H]1C	0	11	0	-1	8	0
C#Cc1ccc([C@H]2C=C(C(=O)N3CCOCC3)O[C@@H](OCCCCO)C2)cc1	x	u	x	-2	x	0
Cc1noc(C)c1NC(=O)N(C)C[C@@H]1Oc2c(NC(=O)Nc3ccc4c(c3)OCO4)cccc2C(=O)N([C@H](C)CO)C[C@@H]1C	0	-4	0	-3	-3	1
